PGC1a acetyl up: compounds raising PGC1a acetylation signal, primary screen, PGC1a modulator project, cell-based, U2OS, AlphaScreen, signal-increasing mode | overnight | 350,000 compounds, 0.21% hits | AID 651723, 2012 | activation, % at 15.6 µM;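 active = every replicate reaching activation of at least 50%, whatever the mean replicate activation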;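 also: hits raise the AlphaScreen acetylation signal above neutral controls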
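System – flag-PGC1a/GCN5 U2OS cells · Quantity – 7000 U2OS cells per well · Signal – AlphaScreen proximity luminescence, anti-acetyl-lysine antibody · Schedule – overnight compound treatment, 37 °C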
Large screens that a line does not name were inactive. The sample as a whole holds a higher share of hits than the screen did.

COC(=O)c1ccc[n+](CC(=O)c2ccc(Br)cc2)c1	none
O=c1oc(-c2ccccc2)cc(Cl)c1Cl	PGC1a acetyl up 115
COc1ccc(C(=O)N/C(=C/c2cccs2)C(=O)NC(C)(C)C)cc1OC	none
C[C@@H]1CN([C@H](C)CO)C(=O)c2cccc(NC(=O)c3nc4ccccc4s3)c2O[C@@H]1CN(C)CC1CCCCC1	none
CN(C)c1ncnc2c1ccn2C1OC(CO)C(O)C1O (centres undefined)	none
Cc1ccc(CNC(=O)CCS(=O)(=O)c2cc3c(cc2Cl)NC(=O)CO3)cc1	none
C[C@@H]1CN([C@@H](C)CO)S(=O)(=O)c2ccc(-c3ccc(F)cc3)cc2O[C@H]1CN(C)C(=O)C1CCCCC1	none
COC(=O)c1cc(Cl)c(NS(=O)(=O)c2ccccc2)cc1OC	none
COc1ccc(CCNC(=O)C(=O)NCC2CCCO2)cc1OC (centres undefined)	none
CN(C)C(=O)c1ccc(-c2ccc([C@H]3[C@H]4CN(C(=O)CC5CC5)CC(=O)N4[C@H]3CO)cc2)cc1	none
Oc1ccc(/C=N/Nc2nc(-c3ccc(Cl)cc3)cc(C(F)(F)F)n2)cc1	none
COC1(C)CN(Cc2ccccc2Br)[C@H](/C=C/c2ccccc2)[C@H](Cc2ccccc2)O1 (some centres undefined)	none
COc1ccccc1C(=O)Nc1ccc2c(c1)C(=O)N(C)C[C@H](OC)[C@H](C)CN(CC1CC1)[C@@H](C)CO2	none
COc1ccc(S(=O)(=O)N(C)C[C@@H]2Oc3cc(C#CC4CC4)ccc3S(=O)(=O)N([C@@H](C)CO)C[C@@H]2C)cc1	PGC1a acetyl up 136
CCOC(=O)CCS(=O)(=O)c1nc(-c2ccccc2)cc(C(F)(F)F)n1	none
COc1ccc(-c2cnc3c(c2)C(=O)N([C@H](C)CO)C[C@H](C)[C@@H](CN(C)C(=O)C2CC2)O3)cc1	none
COc1ccc2cc3cc(C(=O)NCc4cccs4)oc3nc2c1	PGC1a acetyl up 70
O=C(c1cc2ccccc2o1)N1CC=C(c2ccccc2)CC1	none
N#Cc1ccc(C(=O)CSc2nnc(-c3ccc(C(F)(F)F)cn3)s2)cc1	none
COCC(=O)Nc1ccc2c(c1)OC[C@@H](C)N(C(=O)c1ccccn1)C[C@@H](C)[C@@H](OC)CN(C)C2=O	none
OCCNc1nc(N2CCCCC2)nc2ccccc12	none
O=C(COc1ccc(Cl)cc1Cl)NCCCN1CCOCC1	none
C=C1C(=O)C=C[C@]2(C)C[C@@H]3OC(=O)[C@](C)(O)[C@H]3C[C@@H]12	PGC1a acetyl up 177.8
Cc1c(NC(=O)c2ccccc2NS(=O)(=O)c2ccc(Br)cc2)c(=O)n(-c2ccccc2)n1C	none
O=C(CSc1nnc(-c2ccncc2)n1-c1ccc(Cl)cc1)NCc1cccs1	PGC1a acetyl up 81
Cc1cc(Sc2nnc(N)s2)c2ccccc2n1	PGC1a acetyl up 59
Cn1c(O)c(C(C#N)=C2N=c3ccccc3=N2)c2ccccc21	PGC1a acetyl up 71.7
Cc1ccc(N2C(=O)c3ccccc3NC2C(C)Cc2ccc3c(c2)OCO3)cc1 (centres undefined)	none
CC1CC(=O)c2c(cc3c(-c4c(O)cc(O)c5c(O)c6c(cc45)OC(C)CC6=O)c(O)cc(O)c3c2O)O1 (centres undefined)	none
C/C(N)=C(/C#N)C(=O)COc1ncnc2ccc(Br)cc12	PGC1a acetyl up 90
CN(C)c1ncnc2c1ncn2C1OC(CO)C(O)C1O (centres undefined)	none
COc1cc2[nH]c(=O)n(CCCC(=O)NCCc3ccccc3)c(=O)c2cc1OC	PGC1a acetyl up 84.3
O=C(c1nc2nc(-c3ccccc3)cc(C(F)(F)F)n2n1)N1CCCCC1	none
COc1ccccc1C#Cc1ccc2c(c1)O[C@@H](CN(C)Cc1cccnc1)[C@H](C)CN([C@@H](C)CO)S2(=O)=O	none
O=C(NCc1cccnc1)/C(=C/c1ccc(-c2ccc(Cl)cc2)o1)S(=O)(=O)c1ccccc1	PGC1a acetyl up 360
CC(C)c1ccc(NC(=O)c2n[nH]c(=O)c3ccccc23)cc1	none
NS(=O)(=O)c1cccc(NC(=O)CSc2ccccn2)c1	none
O=C(CSc1nnc(-c2ccco2)n1-c1ccccc1)Nc1c(Cl)cc(Cl)cc1C(=O)O	none
CCC(C)(C)NC(=O)c1ccc2c(c1)S(=O)(=O)c1ccccc1C2=O	none
CCOC(=O)c1[nH]c(C)c(C(=O)Nc2cc(Cl)ccc2C)c1C	PGC1a acetyl up 78
O=C(Nc1nc(-c2ccccn2)cs1)c1ccccc1-n1cnnn1	none
O=[N+]([O-])c1cc(-c2nnc(Nc3ccc(O)cc3)c3ccccc23)ccc1N1CCOCC1	PGC1a acetyl up 129.1
O=C1Nc2cc(S(=O)(=O)N3CCCC3)ccc2N2CCCC12 (centres undefined)	PGC1a acetyl up 95
O=C(Cn1cc(C(=O)c2cccs2)c2ccccc21)NCC1CCCO1 (centres undefined)	PGC1a acetyl up 85.7
C[C@H]1CN([C@@H](C)CO)S(=O)(=O)c2ccc(-c3cncnc3)cc2O[C@H]1CN(C)C(=O)CN(C)C	none
CC(C)(C)c1ccc(C(=O)Nc2ccc(C(=O)NCc3cccnc3)cc2)cc1	PGC1a acetyl up 101
O=C(Nc1cccc(F)c1)C1CCN(S(=O)(=O)c2cccc3nonc23)CC1	none
N#Cc1sc2nccc(Nc3ccccc3)c2c1N	none
CC1(C(=O)Nc2cccc(C#N)c2)CCN1C(=O)CCc1ccccc1 (centres undefined)	none
CC(C)c1ccc(NC(=O)CSc2nc3ccsc3c(=O)n2Cc2ccc(C(=O)O)cc2)cc1	none
COc1ccccc1/C=C1\SC(=S)N(CCC(=O)NCCCn2ccnc2)C1=O	PGC1a acetyl up 121.5
Cc1ccccc1-c1ccc2c(c1)O[C@H](CN(C)Cc1ccncc1)[C@@H](C)CN([C@@H](C)CO)S2(=O)=O	PGC1a acetyl up 57
COc1ccccc1NC(=O)c1ccc(NC(=O)CNC(=O)c2ccc(OC)c(OC)c2)cc1	PGC1a acetyl up 71.1
O=C(C[C@H]1CC[C@H](NC(=O)C2CCC2)[C@@H](CO)O1)NCC1CC1	none
CCSc1ccc(NC(=O)c2cccnc2)cc1	PGC1a acetyl up 226
COCCCn1[nH]c2c3c(ccc2c1=O)C(=O)c1ccccc1C3=O	none
C[C@@H]1CN([C@@H](C)CO)C(=O)c2cccc(NC(=O)Nc3ccccc3)c2O[C@H]1CN(C)S(=O)(=O)c1cccs1	none
Cc1nc2ccc(C(=O)Nc3ccccc3Cl)cc2s1	none
Cc1ccccc1CSc1nnc(-c2ccco2)n1Cc1ccco1	none
Cc1ccc(S(=O)(=O)N2CCCCC2C(=O)O)cc1 (centres undefined)	none
Cc1nc2ccccc2nc(C)c1=NO	none
Cc1ccc(NC(=O)CN(C)S(=O)(=O)c2cccs2)c(Br)c1	PGC1a acetyl up 59
COc1ccc(S(=O)(=O)N(C)C[C@H]2Oc3cc(C4=CCCC4)ccc3S(=O)(=O)N([C@H](C)CO)C[C@@H]2C)cc1	none
C[C@H]1CN([C@@H](C)CO)S(=O)(=O)c2ccc(Br)cc2O[C@H]1CN(C)S(C)(=O)=O	none
C[C@H]1CN([C@@H](C)CO)S(=O)(=O)c2ccc(Br)cc2O[C@@H]1CN(C)S(=O)(=O)c1ccccc1F	PGC1a acetyl up 64
CC(=O)c1cccc(-c2ccnc3c2CC(C(=O)NCC2CC2)O3)c1 (centres undefined)	PGC1a acetyl up 58
CCOC(=O)c1c2c(n(C)c1C)C(=O)C(=O)c1ccc(Br)cc1-2	PGC1a acetyl up 83
C[C@@H]1CCCCO[C@H](CN(C)Cc2ccc(C(F)(F)F)cc2)[C@H](C)CN([C@H](C)CO)C(=O)c2cc(NC(=O)Cc3ccccc3)ccc2O1	none
CC(C)C[C@H]1CNC(=S)N1CC1CCCN1C[C@H](Cc1ccccc1)N1C[C@H](Cc2ccc(O)cc2)N(CC2CCCCCC2)C1=S (some centres undefined)	none
Cc1nnnn1/C(=C\c1ccccc1)C(=O)OCC(=O)Nc1cccc(S(=O)(=O)N(C)C)c1	PGC1a acetyl up 96

Screening data from PubChem.
